ChEMBL document CHEMBL1828498, “Identification and characterization of a novel integrin-linked kinase inhibitor” (J Med Chem, 2011)
The source made the active and inactive calls. The calls are words filed in the database; no cut-off is given here.

Tests used:
[1] = molecular target: T1, 3-phosphoinositide-dependent protein kinase 1 (Homo sapiens) (UniProt O15530); assay: Inhibition of PDK2 in human MDA-MB-231 cells assessed as Akt Thr-308 dephosphorylation by Western blot analysis; type: functional, cell-based
T1 sequence (whole entry): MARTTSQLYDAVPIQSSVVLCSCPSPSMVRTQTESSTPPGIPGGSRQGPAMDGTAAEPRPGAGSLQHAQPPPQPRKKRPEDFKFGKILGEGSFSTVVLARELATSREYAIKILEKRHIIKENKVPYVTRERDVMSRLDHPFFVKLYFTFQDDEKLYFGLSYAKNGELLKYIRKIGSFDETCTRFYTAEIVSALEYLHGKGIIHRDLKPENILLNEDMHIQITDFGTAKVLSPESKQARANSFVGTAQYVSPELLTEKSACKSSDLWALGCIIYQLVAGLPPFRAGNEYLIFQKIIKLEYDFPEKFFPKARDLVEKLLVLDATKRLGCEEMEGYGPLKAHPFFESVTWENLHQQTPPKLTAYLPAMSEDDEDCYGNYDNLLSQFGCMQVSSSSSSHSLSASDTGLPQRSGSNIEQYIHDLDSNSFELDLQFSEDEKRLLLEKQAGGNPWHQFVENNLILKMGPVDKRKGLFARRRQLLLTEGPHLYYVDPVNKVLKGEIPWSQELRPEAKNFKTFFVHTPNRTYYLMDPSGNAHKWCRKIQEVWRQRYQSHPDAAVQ
Outline: (§1)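 Cells exposed 24 h in 5% FBS medium, final DMSO 0.1%; lysed in 1% SDS/10 mM EDTA/50 mM Tris pH 8.1, equal protein on SDS-PAGE, nitrocellulose, primary antibody 1:1000 at 4°C for 2 h, HRP secondary 1:5000, ECL detection; blots representative of three independent experiments.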

PC-3 [2] = assay: Reduction in EGFR mRNA expression in human PC3 cells expressing constitutively active ILK after 24 hrs by RT-PCR analysis; type: functional, cell-based
Outline: (§2)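 PC-3, PC-3/CA-ILK, SKBR3 and SKBR3/CA-ILK cells treated 24 h in 5% FBS medium; total RNA from 1 × 10^6 cells by Trizol, 1 μg reverse-transcribed, then PCR with gene-specific primers and β-actin reference.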

PC-3 [3] = assay: Induction of autophagy in human PC3 cells expressing Atg5 siRNA assessed as LC3-II conversion by Western blot analysis; type: functional, cell-based
Outline: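 Transient Atg5 siRNA transfection of PC-3 by electroporation, cells used 48 h later, then treated. LC3-II conversion detected by immunoblot: SDS lysis, antibody 1:1000 at 4°C for 2 h, ECL. Representative of three independent experiments.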

SK-BR-3 [4] = assay: Reduction in EGFR mRNA expression in human SKBR3 cells after 24 hrs by RT-PCR analysis; type: functional, cell-based; outline: as §2
[5] = molecular target: Focal adhesion kinase 1 (Homo sapiens) (UniProt Q05397); assay: Inhibition of FAK in human PC3 cells assessed as decrease in auto-phosphorylation at Tyr-397 by Western blot analysis; type: cell-based; conditions: PC-3
Outline: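 PC-3 cells exposed to graded concentrations for 24 h in 5% FBS medium. Immunoblotting for phospho-Tyr397-FAK, ERK1/2, p38 and JNK. Lysis in 1% SDS buffer, primary antibody 1:1000 at 4°C for 2 h, ECL. Three independent experiments.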

SK-BR-3 [6] = assay: Reduction in YB-1 mRNA expression in human SKBR3 cells expressing constitutively active ILK after 24 hrs by RT-PCR analysis; type: functional, cell-based; outline: as §2
SK-BR-3 [7] = assay: Reduction in HER2 mRNA expression in human SKBR3 cells expressing constitutively active ILK after 24 hrs by RT-PCR analysis; type: functional, cell-based; outline: as §2
[8] = molecular target: T2, Scaffold protein ILK (Homo sapiens) (UniProt Q13418); assay: Inhibition of ILK in human MDA-MB-231 cells assessed as decrease in GSK3-beta phosphorylation by Western blot analysis; type: cell-based
T2 sequence (whole entry): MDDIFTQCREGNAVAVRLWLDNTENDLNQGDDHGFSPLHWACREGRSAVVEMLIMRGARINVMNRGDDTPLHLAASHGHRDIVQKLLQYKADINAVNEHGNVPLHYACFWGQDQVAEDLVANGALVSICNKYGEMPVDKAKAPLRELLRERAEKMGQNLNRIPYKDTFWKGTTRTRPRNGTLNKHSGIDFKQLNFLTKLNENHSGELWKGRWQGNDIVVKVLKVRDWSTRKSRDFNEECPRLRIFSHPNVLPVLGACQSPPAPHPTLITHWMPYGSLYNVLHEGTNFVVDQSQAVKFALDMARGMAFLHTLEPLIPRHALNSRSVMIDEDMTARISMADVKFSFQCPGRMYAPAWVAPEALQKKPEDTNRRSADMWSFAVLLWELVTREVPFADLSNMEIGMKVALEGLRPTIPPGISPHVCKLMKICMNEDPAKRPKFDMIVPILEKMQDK
Outline: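 PC-3 and MDA-MB-231 cells exposed 24 h in 5% FBS medium across a concentration series. Phospho-GSK3β (Ser9) and phospho-MLC (Thr18/Ser19) detected by immunoblot: SDS lysis, primary 1:1000 at 4°C for 2 h, HRP secondary, ECL. Representative of three experiments.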

PC-3 [9] = assay: Reduction in HER2 concentration in human PC3 cells expressing constitutively active ILK after 24 hrs by Western blot analysis; type: functional, cell-based
Outline: (§3)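 PC-3 versus stable PC-3/CA-ILK, or SKBR3 versus transient SKBR3/CA-ILK (electroporation, used 48 h after), treated 24 h in 5% FBS medium; immunoblotting with ECL; representative of three experiments.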

Scaffold protein ILK = Scaffold protein ILK (Homo sapiens, UniProt Q13418); assay: (§4) Inhibition of human ILK activity assessed myelin basic protein phosphorylation by radiometric kinase assay in the presence of [gamma 32P]ATP
Outline: (§5)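 ILK immunoprecipitated from EGF-pretreated (100 ng/mL, 2 h) PC-3 lysates with protein A/G agarose; reaction in 25 μL with 5 μg MBP and 2.5 μCi [γ-32P]ATP, 30°C for 25 min; SDS-PAGE, autoradiography, densitometry versus DMSO control; mean ± SD, n = 3.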

[10] = molecular target: T2, Scaffold protein ILK (Homo sapiens); assay: as §4; outline: as §5
Mus musculus = assay: Inhibition of phosphorylation of Ser-437-Akt in human PC3 cells xenografted nude mouse tumor lysate at 25 mg/kg, po administered for 35 days by Western blot analysis; type: functional, organism-based; set-up: dose 25 mg/kg; conditions: Neoplasm, PC-3
Outline: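 Tumors harvested at terminal sacrifice after 35 days of daily oral dosing, snap-frozen and stored at -80°C; lysates immunoblotted, three representative tumors per group.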

[11] = molecular target: T2, Scaffold protein ILK (Homo sapiens); assay: Inhibition of ILK in human PC3 cells expressing constitutively active ILK assessed as decrease in phosphorylated ERK1/2 concentration by Western blot analysis; type: cell-based; conditions: PC-3
Outline: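 Stable PC-3 clones expressing GFP-CA-ILK (G418 250 μg/mL selection, GFP sorting) treated 24 h in 5% FBS medium. Phospho-ERK1/2 and phospho-p38 detected by immunoblot with ECL. Representative of three experiments.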

[12] = molecular target: Rapamycin-insensitive companion of mTOR (Homo sapiens) (UniProt Q6R327); assay: Inhibition of mTORC2 in human PC3 cells assessed as PKCalpha phosphorylation by Western blot analysis; type: cell-based; conditions: PC-3; outline: as §1
PC-3 [13] = assay: Reduction in HER2 concentration in human PC3 cells after 24 hrs by Western blot analysis; type: functional, cell-based; outline: as §3

Focal adhesion kinase 1 (Homo sapiens), sequence (Q05397 2-1052 limits assumed): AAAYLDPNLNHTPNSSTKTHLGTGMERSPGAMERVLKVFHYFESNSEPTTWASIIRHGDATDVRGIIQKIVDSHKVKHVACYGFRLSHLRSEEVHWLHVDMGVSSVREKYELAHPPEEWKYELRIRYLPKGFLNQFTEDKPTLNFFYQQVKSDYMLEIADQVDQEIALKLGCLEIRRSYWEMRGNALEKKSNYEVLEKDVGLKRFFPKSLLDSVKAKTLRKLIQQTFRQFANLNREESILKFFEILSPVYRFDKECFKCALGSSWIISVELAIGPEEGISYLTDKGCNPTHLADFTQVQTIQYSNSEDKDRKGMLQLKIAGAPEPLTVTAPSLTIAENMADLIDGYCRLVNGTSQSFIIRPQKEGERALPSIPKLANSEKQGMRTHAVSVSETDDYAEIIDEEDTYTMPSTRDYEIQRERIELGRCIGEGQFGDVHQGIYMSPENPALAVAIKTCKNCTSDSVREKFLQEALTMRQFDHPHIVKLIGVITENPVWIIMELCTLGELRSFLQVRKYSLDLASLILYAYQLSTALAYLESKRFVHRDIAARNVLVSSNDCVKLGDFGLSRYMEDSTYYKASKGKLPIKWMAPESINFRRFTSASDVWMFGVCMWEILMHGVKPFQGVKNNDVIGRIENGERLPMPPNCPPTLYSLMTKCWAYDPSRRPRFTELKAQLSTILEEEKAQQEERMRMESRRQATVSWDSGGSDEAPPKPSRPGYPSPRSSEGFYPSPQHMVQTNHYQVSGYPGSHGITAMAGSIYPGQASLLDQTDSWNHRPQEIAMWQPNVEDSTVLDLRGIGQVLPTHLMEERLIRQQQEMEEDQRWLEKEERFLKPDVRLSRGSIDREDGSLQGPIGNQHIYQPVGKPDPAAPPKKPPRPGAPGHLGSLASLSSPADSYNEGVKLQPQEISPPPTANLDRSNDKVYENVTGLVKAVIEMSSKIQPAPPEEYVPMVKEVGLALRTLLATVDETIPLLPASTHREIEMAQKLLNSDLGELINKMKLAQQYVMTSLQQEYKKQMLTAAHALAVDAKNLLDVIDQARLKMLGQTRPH
Rapamycin-insensitive companion of mTOR (Homo sapiens), sequence (Q6R327 whole entry): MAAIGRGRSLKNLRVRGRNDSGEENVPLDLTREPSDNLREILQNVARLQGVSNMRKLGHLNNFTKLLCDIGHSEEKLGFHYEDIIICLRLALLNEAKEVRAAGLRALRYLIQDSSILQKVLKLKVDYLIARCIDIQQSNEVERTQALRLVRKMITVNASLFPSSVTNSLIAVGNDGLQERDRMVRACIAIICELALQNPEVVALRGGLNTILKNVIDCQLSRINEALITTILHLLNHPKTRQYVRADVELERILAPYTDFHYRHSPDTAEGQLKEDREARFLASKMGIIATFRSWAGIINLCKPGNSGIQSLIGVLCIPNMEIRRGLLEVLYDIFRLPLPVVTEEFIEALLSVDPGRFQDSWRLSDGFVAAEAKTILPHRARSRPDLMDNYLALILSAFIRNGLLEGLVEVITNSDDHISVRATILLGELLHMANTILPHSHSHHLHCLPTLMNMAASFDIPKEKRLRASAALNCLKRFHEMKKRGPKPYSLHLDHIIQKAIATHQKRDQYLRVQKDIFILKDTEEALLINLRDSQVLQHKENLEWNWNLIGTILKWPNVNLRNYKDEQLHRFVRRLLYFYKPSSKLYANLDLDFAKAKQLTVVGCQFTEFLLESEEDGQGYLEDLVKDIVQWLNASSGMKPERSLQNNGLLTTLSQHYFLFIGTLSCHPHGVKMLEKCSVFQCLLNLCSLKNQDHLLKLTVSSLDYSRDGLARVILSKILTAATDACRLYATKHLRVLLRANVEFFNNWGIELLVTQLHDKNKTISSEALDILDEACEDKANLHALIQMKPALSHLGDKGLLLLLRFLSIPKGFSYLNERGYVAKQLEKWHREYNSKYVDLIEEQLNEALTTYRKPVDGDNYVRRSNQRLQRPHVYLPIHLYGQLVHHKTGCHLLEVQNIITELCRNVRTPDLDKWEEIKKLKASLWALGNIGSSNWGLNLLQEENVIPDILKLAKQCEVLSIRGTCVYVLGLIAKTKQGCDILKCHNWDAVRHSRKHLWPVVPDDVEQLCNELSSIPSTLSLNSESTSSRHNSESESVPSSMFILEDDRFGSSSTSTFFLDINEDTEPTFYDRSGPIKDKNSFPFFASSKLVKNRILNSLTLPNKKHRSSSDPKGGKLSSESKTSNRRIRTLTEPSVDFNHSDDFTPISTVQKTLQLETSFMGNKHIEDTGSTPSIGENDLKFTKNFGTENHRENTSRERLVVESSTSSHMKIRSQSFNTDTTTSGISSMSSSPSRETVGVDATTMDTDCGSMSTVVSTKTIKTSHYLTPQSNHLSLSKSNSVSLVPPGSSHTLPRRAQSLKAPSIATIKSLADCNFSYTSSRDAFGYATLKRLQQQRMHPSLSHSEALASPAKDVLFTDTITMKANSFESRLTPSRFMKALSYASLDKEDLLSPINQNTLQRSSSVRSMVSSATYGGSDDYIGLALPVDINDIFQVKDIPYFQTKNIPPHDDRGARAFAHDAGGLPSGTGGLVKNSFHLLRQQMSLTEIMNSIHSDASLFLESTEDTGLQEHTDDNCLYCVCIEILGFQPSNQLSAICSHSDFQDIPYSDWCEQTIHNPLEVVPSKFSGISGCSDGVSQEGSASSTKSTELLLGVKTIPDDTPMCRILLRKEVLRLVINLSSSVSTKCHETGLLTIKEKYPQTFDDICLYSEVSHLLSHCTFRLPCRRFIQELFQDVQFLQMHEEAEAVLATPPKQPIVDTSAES

**Q.** Which results are given for CNC(=O)CCc1cc(-c2ccc(-c3ccc(C(F)(F)F)cc3)cc2)n(-c2ccc(N3CCNCC3)cc2)n1?
**A.** inhibition [1]: inactive; Activity (PC-3 [2]): inactive; Activity (PC-3 [3]): inactive; Activity (SK-BR-3 [4]): Dose-dependent effect; inhibition [5]: inactive; Activity (SK-BR-3 [6]): inactive; Activity (SK-BR-3 [7]): inactive; inhibition [8]: Active; Activity (PC-3 [9]): inactive; IC50 (Scaffold protein ILK): 600 nM; inhibition [10]: Dose-dependent effect; Activity (Mus musculus): Dose-dependent effect; inhibition [11]: inactive; inhibition [12]: inactive; Activity (PC-3 [13]): Dose-dependent effect
